The term Ki denotes the dissociation constant of the complex between target and ligand, obtained from inhibition or displacement. Low readings indicate tighter binding, high ones weaker binding. One may read the pKa as the negative logarithm of the acid dissociation constant. Read a high pKa as a group that holds its proton tightly.

Bounds are passed on as bounds.

Data set [1] is described as follows: Inhibition of yeast alpha glucosidase at pH 6.8. Further details: species or system Saccharomyces cerevisiae. An outline of the steps:
(§1)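 Nitrophenyl glycoside substrate hydrolysis in 0.1 M sodium phosphate, pH 6.8, 25 °C. Seven cuvettes hold a fixed inhibitor concentration and seven hold none, each across varying substrate levels. The reaction is started with diluted enzyme, and 4- or 2-nitrophenol release is followed at 400 nm for 2 min. Ki = [I]/(KM′/KM − 1) from KM with and without inhibitor.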

The target in data set [2] is T1, Tissue alpha-L-fucosidase (Bos taurus, UniProt Q2KIM0).
T1 sequence (Q2KIM0 whole entry): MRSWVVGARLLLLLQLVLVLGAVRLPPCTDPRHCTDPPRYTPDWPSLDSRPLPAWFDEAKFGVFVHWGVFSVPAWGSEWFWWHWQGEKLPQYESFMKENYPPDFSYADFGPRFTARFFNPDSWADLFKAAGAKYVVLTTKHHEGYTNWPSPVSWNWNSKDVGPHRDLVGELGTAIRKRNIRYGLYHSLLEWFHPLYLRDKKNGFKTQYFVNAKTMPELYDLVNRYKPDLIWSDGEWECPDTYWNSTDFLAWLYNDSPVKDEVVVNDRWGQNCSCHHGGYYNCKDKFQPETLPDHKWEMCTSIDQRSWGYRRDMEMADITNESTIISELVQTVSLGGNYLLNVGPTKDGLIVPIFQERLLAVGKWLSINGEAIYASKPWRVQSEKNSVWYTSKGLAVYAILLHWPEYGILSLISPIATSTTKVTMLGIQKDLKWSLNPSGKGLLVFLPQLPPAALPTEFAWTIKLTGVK
The experiment in a line: Inhibition of bovine kidney alpha fucosidase at pH 6.8. The procedure, abridged:
as §1

Data set [3] has as its target T2, Tissue alpha-L-fucosidase (Homo sapiens, UniProt P04066).
T2 sequence (P04066 whole entry): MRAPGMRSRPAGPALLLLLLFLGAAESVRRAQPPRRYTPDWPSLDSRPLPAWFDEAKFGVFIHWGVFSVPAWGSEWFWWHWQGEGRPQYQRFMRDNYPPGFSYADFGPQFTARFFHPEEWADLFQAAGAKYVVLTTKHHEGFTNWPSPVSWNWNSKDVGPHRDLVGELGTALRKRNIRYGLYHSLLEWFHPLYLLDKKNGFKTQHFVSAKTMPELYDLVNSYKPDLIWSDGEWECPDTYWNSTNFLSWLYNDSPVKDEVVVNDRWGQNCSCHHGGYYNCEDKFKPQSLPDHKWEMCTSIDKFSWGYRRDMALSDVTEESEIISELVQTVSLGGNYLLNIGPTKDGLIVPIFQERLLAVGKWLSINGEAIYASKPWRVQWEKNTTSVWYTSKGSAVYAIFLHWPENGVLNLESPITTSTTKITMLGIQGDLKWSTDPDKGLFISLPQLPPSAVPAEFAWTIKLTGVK
The experiment in a line: Inhibition of human placenta alpha fucosidase at pH 6.8. An outline of the steps:
as §1

The next data set deals with Alpha-galactosidase (Coffea arabica, UniProt Q5DUH8). The experiment in a line: Inhibition of green coffee beans alpha galactosidase at pH 6.8. The procedure, abridged: as §1
Data set [4] can be described thus: Dissociation constant, pKa of the compound. It counts as physicochemical.

Alpha-galactosidase, sequence (Q5DUH8 whole entry): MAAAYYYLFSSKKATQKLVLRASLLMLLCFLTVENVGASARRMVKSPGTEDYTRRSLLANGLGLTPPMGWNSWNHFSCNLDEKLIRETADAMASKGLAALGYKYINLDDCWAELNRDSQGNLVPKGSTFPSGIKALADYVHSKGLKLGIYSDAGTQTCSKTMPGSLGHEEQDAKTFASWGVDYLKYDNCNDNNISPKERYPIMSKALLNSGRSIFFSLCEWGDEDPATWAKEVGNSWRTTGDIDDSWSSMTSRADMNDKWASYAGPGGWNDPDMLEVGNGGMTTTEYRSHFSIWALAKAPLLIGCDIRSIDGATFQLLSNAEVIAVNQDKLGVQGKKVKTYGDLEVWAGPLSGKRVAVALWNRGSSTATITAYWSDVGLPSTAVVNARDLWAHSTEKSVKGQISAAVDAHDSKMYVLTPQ

Regarding `C[C@H]1NC[C@H](O)[C@@H](O)C1(F)F`, the Ki (in data set [1]; in data set [2]; in data set [3]; on Alpha-galactosidase) was greater than 1000 µM each time.
Compound `OC[C@H]1NC[C@@H](O)[C@@H](O)C1(F)F` returned a pKa in data set [4] of 5.3.
For the compound `C[C@@H]1NC[C@@H](O)[C@H](O)C1(F)F`, the Ki was greater than 1000 µM in data set [1], 570 µM in data set [2], 250 µM in data set [3] and greater than 1000 µM at Alpha-galactosidase.

(Values after ChEMBL document CHEMBL1147677, “Synthesis and biological evaluation of glycosidase inhibitors: gem-difluoromethylenated nojirimycin analogues” (J Med Chem, 2006).)
